Measurements as given in ChEMBL document CHEMBL1140291, “Quinic acid derivatives as sialyl Lewis(x)-mimicking selectin inhibitors: design, synthesis, and crystal structure in complex with E-selectin” (J Med Chem, 2005).

How the values were obtained:
[1] = Clearance observed in rat ( 20 mg/kg iv ); type: ADME, organism-based; design: dose 20 mg/kg, route intravenous; details: in vivo
Outline: (§1)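 Single 20 mg/kg iv bolus (10 mg/mL in 50% DMSO/50% PEG400). Blood drawn at 5 min and 0.5, 0.75, 1, 2, 4, 7, 24 h, with saline replacing lost volume. Plasma precipitated with CH3CN and analysed by LC/MS. Linear trapezoid noncompartmental analysis.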

[2] = Maximum concentration observed in rat ( 20 mg/kg iv ); type: ADME, organism-based; design: dose 20 mg/kg, route intravenous; details: in vivo; outline: as §1
[3] = Area under curve in rat ( 20 mg/kg iv ); type: ADME, organism-based; design: dose 20 mg/kg, route intravenous; details: in vivo; outline: as §1
P-selectin = target: T1, P-selectin (Homo sapiens, UniProt P16109); assay: Inhibitory concentration against selectin P in Biacore assay
T1 sequence (P16109 whole entry): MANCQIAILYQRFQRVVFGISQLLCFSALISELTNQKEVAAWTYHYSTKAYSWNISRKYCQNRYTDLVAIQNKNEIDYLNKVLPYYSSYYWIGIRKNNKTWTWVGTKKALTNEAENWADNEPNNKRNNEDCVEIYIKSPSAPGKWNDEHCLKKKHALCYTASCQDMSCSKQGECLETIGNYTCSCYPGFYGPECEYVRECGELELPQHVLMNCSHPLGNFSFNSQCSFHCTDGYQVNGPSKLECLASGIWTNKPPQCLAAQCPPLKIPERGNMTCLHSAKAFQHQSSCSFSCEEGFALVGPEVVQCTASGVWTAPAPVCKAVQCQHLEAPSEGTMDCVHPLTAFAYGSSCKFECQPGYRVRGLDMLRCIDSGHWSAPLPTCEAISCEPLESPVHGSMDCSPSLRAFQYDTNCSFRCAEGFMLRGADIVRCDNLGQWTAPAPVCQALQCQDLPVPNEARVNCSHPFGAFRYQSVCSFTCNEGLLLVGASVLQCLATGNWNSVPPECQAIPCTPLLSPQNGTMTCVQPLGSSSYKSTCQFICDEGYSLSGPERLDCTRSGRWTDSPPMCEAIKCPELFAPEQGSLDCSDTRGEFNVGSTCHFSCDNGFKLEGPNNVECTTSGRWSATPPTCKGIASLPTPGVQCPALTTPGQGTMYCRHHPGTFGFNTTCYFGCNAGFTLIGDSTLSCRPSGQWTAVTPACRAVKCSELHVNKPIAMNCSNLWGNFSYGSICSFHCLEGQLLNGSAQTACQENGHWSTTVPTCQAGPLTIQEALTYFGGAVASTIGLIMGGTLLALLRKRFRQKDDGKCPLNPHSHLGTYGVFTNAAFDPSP
Outline: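 SPR at 25 °C. Biotinylated monomeric truncated human PSGL-1 (19ek) was immobilised on a streptavidin chip. Compounds were preincubated 1 h with 500 nM monomeric P-selectin (P-LE) in HEPES/NaCl/1 mM CaCl2/MgCl2/0.05% P40/10% DMSO, then injected at 0–6 mM in duplicate, at least two runs. IC50 was extrapolated from the RU vs concentration plot after blank and reference subtraction.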

[4] = (§2) Anti-inflammatory activity as selectin-mediated rolling of human neutrophils on stimulated human umbilical vein endothelial cells; type: functional, cell-based; details: endothelial cell
Outline: (§3)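 Parallel plate flow chamber; human neutrophils rolled over confluent HUVEC monolayers activated with […] just before the run to raise surface P-selectin. Rolling cells counted by digital imaging/videotape, averaged over 10 fields on each of three monolayers per test article. Active compounds titrated for IC50. Glycyrrhizin trisodium salt as positive control.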

[5] = as §2; type: functional, cell-based; details: endothelial cell; remark: listed apart in the source
Outline: as §3, with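 “article.” for “article. Active compounds titrated for IC50.”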

clearance [1] [mL/min/kg] | Cmax [2] [µM] | AUC [3] [µM·h] | IC50 (P-selectin) [µM] | IC50 [4] [µM] | IC50 [5] [µM] | SMILES
4 | 212 | 219 | 10000 | 625 | – | O=C(O)[C@]1(OCc2ccc(-c3ccccc3C(F)(F)F)cc2)C[C@@H](O)[C@@H](O)[C@H](O)C1
– | – | – | ≤ 2 | – | 1000 | O=C(O)[C@]1(OCc2ccccc2-c2cccc3c2Sc2ccccc2S3)C[C@@H](O)[C@@H](O)[C@H](O)C1
